Common to all, as to details: stereoisomer not certain
The target in one assay is T1, UniProt L7MU75.
T1 sequence (whole entry): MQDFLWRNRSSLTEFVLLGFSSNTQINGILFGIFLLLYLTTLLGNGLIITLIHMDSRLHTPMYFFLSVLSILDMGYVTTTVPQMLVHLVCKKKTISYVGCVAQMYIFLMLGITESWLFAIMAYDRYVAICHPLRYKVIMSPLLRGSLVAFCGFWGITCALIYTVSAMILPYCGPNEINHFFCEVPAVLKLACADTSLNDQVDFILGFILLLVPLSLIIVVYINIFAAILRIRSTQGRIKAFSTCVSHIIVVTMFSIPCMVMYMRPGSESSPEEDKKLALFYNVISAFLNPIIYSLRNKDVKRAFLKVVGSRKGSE
The method in brief:
(§1)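 Values were gathered from published papers (main text and supplementary material), with extra details requested from the original authors when needed, and checked for typos and inconsistencies. Each receptor–molecule pair is called responsive (active) if the original authors judged the measured signal statistically different from baseline, and non-responsive (inactive) otherwise. Assay methods varied by source, often transient mammalian cell-line luciferase assays. Recorded details include cell line, G-protein, co-transfected protein and tags.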

A further assay has as its target T2, UniProt L7N0P5.
T2 sequence (whole entry): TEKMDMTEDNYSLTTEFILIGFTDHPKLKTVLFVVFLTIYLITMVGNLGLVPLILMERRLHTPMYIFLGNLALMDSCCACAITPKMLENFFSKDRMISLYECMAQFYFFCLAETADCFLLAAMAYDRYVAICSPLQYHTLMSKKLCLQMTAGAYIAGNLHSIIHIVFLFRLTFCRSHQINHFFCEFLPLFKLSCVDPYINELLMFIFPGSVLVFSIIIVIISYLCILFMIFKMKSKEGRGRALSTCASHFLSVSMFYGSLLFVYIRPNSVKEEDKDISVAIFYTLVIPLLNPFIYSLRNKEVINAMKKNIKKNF
The method in brief:
as §1

In another assay the target is T3, UniProt L7N210.
T3 sequence (whole entry): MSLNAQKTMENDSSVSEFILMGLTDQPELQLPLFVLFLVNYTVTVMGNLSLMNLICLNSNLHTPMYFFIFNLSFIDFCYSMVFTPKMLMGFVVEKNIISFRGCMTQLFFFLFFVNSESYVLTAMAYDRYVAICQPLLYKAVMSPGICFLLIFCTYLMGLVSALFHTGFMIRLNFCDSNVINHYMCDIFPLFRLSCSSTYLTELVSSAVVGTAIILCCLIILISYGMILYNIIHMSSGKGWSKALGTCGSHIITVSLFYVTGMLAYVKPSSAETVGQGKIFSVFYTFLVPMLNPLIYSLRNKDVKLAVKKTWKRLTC
The method in brief:
as §1

A further assay has as its target T4, UniProt Q3KPB0.
T4 sequence (whole entry): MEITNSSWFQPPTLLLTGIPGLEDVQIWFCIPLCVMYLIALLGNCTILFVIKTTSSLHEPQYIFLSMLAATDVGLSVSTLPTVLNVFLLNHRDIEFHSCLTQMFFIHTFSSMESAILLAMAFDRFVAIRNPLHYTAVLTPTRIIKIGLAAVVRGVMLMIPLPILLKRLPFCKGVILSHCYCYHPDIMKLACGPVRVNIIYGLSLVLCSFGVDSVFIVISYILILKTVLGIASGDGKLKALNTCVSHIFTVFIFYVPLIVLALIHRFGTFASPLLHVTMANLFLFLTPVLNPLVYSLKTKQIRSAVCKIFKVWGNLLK
The method in brief: as §1

A further assay has as its target T5, UniProt Q3U0P3.
T5 sequence (whole entry): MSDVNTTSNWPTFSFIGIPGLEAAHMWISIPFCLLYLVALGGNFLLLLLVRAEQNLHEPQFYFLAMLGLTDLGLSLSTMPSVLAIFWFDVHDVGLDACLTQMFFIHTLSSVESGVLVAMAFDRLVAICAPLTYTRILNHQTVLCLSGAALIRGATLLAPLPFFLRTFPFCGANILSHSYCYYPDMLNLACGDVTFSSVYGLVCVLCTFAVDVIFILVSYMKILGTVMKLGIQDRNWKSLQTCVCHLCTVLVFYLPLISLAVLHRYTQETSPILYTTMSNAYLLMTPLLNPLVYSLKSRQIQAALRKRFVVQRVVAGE
An outline of the steps: as §1

A further assay deals with T6, UniProt Q7TQU8.
T6 sequence (whole entry): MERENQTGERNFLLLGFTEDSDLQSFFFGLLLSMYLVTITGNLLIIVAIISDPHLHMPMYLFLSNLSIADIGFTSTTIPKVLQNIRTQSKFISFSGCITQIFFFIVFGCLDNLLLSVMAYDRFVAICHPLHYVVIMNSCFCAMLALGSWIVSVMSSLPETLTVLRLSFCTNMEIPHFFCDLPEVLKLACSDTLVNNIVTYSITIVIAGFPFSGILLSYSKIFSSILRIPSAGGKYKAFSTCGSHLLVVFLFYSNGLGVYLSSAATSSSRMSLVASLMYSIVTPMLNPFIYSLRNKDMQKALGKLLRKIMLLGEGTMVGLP
The method in brief: as §1

The target of the next assay is T7, UniProt Q7TR79.
T7 sequence (whole entry): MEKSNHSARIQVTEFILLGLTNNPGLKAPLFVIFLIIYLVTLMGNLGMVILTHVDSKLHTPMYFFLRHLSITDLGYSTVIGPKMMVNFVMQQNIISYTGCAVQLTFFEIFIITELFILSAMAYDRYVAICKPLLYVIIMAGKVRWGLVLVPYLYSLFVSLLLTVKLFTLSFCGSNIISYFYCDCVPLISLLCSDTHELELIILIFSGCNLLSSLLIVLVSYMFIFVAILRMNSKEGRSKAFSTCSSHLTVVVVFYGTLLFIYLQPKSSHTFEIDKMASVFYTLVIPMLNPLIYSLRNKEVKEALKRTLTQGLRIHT
An outline of the steps:
as §1

In the next assay the target is T8, UniProt Q7TQV4.
T8 sequence (whole entry): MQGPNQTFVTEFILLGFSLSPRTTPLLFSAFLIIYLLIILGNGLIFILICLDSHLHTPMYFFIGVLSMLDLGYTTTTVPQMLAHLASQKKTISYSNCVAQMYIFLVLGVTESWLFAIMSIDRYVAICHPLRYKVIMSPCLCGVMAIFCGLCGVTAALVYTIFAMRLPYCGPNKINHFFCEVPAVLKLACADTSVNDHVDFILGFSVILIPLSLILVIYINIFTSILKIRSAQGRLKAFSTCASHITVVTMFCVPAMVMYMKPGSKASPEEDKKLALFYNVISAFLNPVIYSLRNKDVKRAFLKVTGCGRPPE
An outline of the steps: as §1

In another assay the target is T9, UniProt Q7TR71.
T9 sequence (whole entry): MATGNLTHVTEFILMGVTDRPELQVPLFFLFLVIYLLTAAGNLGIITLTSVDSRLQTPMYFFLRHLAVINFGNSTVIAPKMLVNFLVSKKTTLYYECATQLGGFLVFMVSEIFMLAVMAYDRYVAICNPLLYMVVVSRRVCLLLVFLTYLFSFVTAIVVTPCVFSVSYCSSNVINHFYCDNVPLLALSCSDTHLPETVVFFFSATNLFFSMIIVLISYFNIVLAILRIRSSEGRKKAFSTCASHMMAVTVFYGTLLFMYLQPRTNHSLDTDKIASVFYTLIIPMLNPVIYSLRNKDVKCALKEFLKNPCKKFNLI
An outline of the steps:
as §1

Another assay addresses T10, UniProt Q7TRA3.
T10 sequence (whole entry): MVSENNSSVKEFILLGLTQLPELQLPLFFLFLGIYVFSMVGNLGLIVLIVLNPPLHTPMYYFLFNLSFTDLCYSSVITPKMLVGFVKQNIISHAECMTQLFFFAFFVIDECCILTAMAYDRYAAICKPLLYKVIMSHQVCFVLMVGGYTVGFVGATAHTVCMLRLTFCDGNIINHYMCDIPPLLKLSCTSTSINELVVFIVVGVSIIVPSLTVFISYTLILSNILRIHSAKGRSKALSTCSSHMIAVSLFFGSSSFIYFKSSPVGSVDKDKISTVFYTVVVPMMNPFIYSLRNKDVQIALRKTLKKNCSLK
The method in brief: as §1

A further assay has as its target T11, UniProt Q7TRE4.
T11 sequence (whole entry): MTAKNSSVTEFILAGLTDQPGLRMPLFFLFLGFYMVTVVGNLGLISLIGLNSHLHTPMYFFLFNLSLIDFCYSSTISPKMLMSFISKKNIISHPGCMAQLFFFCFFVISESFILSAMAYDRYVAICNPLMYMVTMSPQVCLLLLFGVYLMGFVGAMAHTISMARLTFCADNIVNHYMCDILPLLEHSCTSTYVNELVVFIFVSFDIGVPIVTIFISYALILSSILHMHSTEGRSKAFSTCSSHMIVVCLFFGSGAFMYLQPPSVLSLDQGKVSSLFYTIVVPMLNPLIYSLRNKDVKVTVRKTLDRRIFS
The method in brief: as §1

Another assay deals with UniProt L7N1Y8. An outline of the steps:
as §1

For a further assay, the target named is UniProt Q7TR75. An outline of the steps:
as §1

In a further assay the target is T12, UniProt Q7TRA1.
T12 sequence (whole entry): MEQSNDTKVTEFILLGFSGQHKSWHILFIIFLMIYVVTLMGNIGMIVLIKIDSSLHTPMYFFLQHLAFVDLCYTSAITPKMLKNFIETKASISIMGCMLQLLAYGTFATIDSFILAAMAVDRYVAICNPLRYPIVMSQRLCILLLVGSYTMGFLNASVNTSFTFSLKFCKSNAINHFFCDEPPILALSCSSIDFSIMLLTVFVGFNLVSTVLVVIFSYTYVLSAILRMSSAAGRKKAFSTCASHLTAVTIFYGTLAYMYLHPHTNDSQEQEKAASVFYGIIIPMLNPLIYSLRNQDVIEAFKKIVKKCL
The method in brief: as §1

Another assay concerns the target T13, UniProt Q7TRA2.
T13 sequence (whole entry): T12 sequence (whole entry) with S18A, I86T, I94F, M95I, S112C, V208L, T219I, V221I, V305A
The method in brief: as §1

The target in a further assay is UniProt Q7TRB8. The method in brief:
as §1

Positions count from the first letter of the chain named.

Chain of UniProt Q7TRB8 (Q7TRB8 as listed by the source): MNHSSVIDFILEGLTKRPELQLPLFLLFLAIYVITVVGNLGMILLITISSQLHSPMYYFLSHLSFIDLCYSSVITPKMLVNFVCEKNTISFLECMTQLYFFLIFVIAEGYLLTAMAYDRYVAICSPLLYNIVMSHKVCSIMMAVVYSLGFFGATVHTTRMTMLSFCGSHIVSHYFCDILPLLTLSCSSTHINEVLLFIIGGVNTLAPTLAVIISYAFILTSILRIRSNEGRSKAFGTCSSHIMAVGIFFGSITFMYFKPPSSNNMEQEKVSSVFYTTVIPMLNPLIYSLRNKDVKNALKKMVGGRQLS
Chain of UniProt L7N1Y8 (L7N1Y8 as listed by the source): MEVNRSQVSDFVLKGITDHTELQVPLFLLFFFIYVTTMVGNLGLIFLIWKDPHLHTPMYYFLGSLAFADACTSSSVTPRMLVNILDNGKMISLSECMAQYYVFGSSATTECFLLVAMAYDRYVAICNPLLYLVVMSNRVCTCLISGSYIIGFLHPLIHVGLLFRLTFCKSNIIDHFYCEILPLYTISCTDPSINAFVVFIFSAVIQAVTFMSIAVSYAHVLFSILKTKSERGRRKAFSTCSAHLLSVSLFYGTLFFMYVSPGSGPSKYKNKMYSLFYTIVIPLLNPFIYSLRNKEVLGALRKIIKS
Chain of UniProt Q7TR75 (Q7TR75 as listed by the source): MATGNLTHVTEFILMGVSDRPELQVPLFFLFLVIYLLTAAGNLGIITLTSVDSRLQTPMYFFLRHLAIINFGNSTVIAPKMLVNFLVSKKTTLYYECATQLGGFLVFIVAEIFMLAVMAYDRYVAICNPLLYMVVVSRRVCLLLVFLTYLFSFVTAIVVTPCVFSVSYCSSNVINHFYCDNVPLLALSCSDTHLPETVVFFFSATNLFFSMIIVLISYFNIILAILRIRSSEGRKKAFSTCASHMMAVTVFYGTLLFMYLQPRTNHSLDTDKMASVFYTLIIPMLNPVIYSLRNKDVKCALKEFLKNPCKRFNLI

On to `CCc1ncc(C)nc1CC`, for which the “odorant receptor agonist call” value in the assay with UniProt L7MU75, with UniProt L7N210, in the assay with UniProt Q3KPB0, with UniProt Q3U0P3, with UniProt Q7TQU8 and with UniProt Q7TR79 was “inactive” each time. Besides, the “odorant receptor agonist call” value with UniProt L7N0P5 was “active”.

On to `CC(C)C12CCC(C)(CC1)O2`, for which, in the assay with UniProt L7MU75, the “odorant receptor agonist call” value is “inactive”.

As to `CCCCCCCCCS`, the “odorant receptor agonist call” value with UniProt L7MU75, with UniProt L7N210, with UniProt Q3KPB0, with UniProt Q3U0P3, with UniProt Q7TQU8 and with UniProt Q7TQV4 was “inactive” throughout. Moreover, the “odorant receptor agonist call” value with UniProt Q7TR71, with UniProt Q7TR79, with UniProt Q7TRA3 and in the assay with UniProt Q7TRE4 was “inactive” in each case.

`O=c1ccc2ccccc2o1`: the “odorant receptor agonist call” value with UniProt L7MU75, in the assay with UniProt L7N1Y8, with UniProt L7N210, with UniProt Q7TQV4, with UniProt Q7TR71 and with UniProt Q7TR75 was “active” in each case. Further, the “odorant receptor agonist call” value in the assay with UniProt Q7TRA3, with UniProt Q7TRB8 and with UniProt Q7TRE4 was “active” each time. Also, the “odorant receptor agonist call” value in the assay with UniProt Q7TRA1 and in the assay with UniProt Q7TRA2 was “inactive” in each case.

Take `CC(C)=CCCC(C)CC=O` (stereo unspecified): in the assay with UniProt L7MU75, the “odorant receptor agonist call” value was “inactive”.

Consider `COc1nccnc1C(C)C`, for which the “odorant receptor agonist call” value in the assay with UniProt L7MU75, in the assay with UniProt L7N210, with UniProt Q3KPB0, with UniProt Q3U0P3, in the assay with UniProt Q7TQU8 and in the assay with UniProt Q7TR79 was “inactive” in each case. Further, the “odorant receptor agonist call” value with UniProt L7N0P5 is “active”.

Regarding `CCC(=O)OC`, the “odorant receptor agonist call” value with UniProt L7MU75 is “inactive”.

Regarding `COc1cnccn1`, the “odorant receptor agonist call” value with UniProt L7MU75, with UniProt L7N210, with UniProt Q3KPB0, with UniProt Q3U0P3, with UniProt Q7TQU8 and with UniProt Q7TR79 was “inactive” each time. Moreover, the “odorant receptor agonist call” value with UniProt L7N0P5 is “active”.

Consider `CCCCCC(C)(C)O`, for which the “odorant receptor agonist call” value with UniProt L7MU75 is “inactive”.
